Assay outcomes as filed in PubChem BioAssay.
p-CIP stab down: p/CIP protein destabilization | Q05BA5 | 290,000 compounds, 0.01% hits | F442A p/CIP-EGFP cells, EGFP fluorescence, 16 h | AID 1984 | decrease of EGFP signal, % at 10 µM;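 active means EGFP signal decrease of at least 30% at 10 µM or well 3 SD below plate mean, unless failing retest; inactive means the rest, including hits failing retest or dose response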
CTSL1 counter: blocks F. hepatica cathepsin L1 in PFM18AAP counter-screen. recombinant F. hepatica cathepsin L1, Z-Leu-Arg-MCA fluorescence. inhibition, % at 5.96 µM. 300,000 compounds, 0.49% hits;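 active means inhibition above the mean of all tested compounds plus 3 SD, set per screening campaign, cut at about 17% in these data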
IMP-1 inh-1: blocks Pseudomonas aeruginosa IMP-1 metallo-beta-lactamase; purified IMP-1, nitrocefin hydrolysis, epi-absorbance fluorescence; inhibition, % at 5.6 µM; 290,000 compounds, 0.45% hits;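 active means inhibition above the mean plus 3 SD of all compounds in the same screening run, cut at about 4.5% in these data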
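assay system = purified recombinant IMP-1 metallo-beta-lactamase enzyme | schedule = 15 min preincubation plus 25 min reaction at 25 °C | signal = Epi-absorbance fluorescence, 480 nm excitation, 530 nm emission | read-out basis = percent inhibition from optical density relative to buffer-blank wells | controls = IMP-1 with DMSO as 0%, enzyme-free DMSO as 100%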
T cell modulator: T cell immune modulation candidate. 330,000 compounds, 0.068% hits. response (vesicle binding), % at 7 µM. 2C CD8+ T cell-vesicle binding, flow cytometry; active compounds read low;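 active means response, share of CD8 T cells binding vesicles, and their 90th percentile fluorescence all below set limits, cut at about 80% in these data, passing the limit was not always enough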;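 further: values below 100% mean blocked vesicle binding to the CD8+ T cells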
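Test system: purified 2C TCR transgenic mouse naive CD8+ T cells. Probe or stimulus: QL9-peptide-loaded Drosophila micro-vesicles bearing Ld, ICAM-1 and B7-1. Incubation: binding step 1.5 h, 37 °C, antibody labelling 20 min, ice. Measured by: flow cytometry of vesicle-bound cells.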
VIM-2 inh: inhibitors of Pseudomonas aeruginosa VIM-2 metallo-beta-lactamase; 290,000 compounds, 0.89% hits; inhibition, % at 5.6 µM; purified VIM-2, nitrocefin hydrolysis, epi-absorbance fluorescence;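 active means inhibition above the mean of all tested compounds plus 3 SD, cutoff set per screening run, cut at about 7.5% in these data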;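 further: red hydrolysis product quenches plate fluorescence so inhibitors raise well fluorescence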
SUMO HTRF inh: blocks human SUMOylation mediated by UBC9; HTRF SUMOylation assay, SAE1/SAE2 + UBC9, in vitro; P63279; inhibition, % at 35 µM; 290,000 compounds, 0.36% hits; in the data active means inhibition above about 50%, passing the limit was not always enough
Target sequence (P63279 whole entry, looked up): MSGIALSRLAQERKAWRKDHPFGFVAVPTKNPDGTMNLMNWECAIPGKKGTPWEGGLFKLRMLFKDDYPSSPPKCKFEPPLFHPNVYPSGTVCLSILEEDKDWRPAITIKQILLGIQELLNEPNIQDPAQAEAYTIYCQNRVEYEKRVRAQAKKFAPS
IMP-1 inh-2: IMP-1 inhibition, counter-screen for VIM-2 inhibitors; shares compounds with VIM-2 inh; inhibition, % at 5.6 µM; purified IMP-1, nitrocefin hydrolysis, epi-absorbance fluorescence; 1,300 tested, under 10 active; call rule not given here
VIM-2 FRET inh: inhibits VIM-2 in FRET assay to exclude epi-absorbance artifacts | shares compounds with VIM-2 inh | purified VIM-2, CCF2 FRET substrate hydrolysis | inhibition, % at 5.6 µM | 1,300 compounds, 23% hits | AID 1857;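 active means inhibition above the mean of all tested compounds plus 3 SD, cut at about 19% in these data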
TEM-1 inh: selectivity counter-screen for VIM-2 inhibitors: E. coli TEM-1 inhibitors; Purified TEM-1, nitrocefin hydrolysis, epi-absorbance fluorescence; shares compounds with VIM-2 inh; inhibition, % at 5.6 µM; 1,300 compounds, 3% hits; AID 1866;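 active means inhibition above that campaign's mean inhibition plus 3 SD, cut at about 0.46% in these data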
Target sequence (P62593 whole entry, looked up): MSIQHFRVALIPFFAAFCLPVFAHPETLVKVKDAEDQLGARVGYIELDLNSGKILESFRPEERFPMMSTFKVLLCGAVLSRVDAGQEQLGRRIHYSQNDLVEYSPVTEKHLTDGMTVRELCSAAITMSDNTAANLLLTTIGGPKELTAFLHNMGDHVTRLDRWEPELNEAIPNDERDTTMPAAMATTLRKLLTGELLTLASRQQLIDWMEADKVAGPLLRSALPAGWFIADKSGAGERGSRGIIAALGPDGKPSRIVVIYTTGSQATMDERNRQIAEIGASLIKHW
VIM-2 confirm 2: confirmation of P. aeruginosa VIM-2 metallo-beta-lactamase inhibitors | AID 2187 | inhibition, % at 5.6 µM | shares compounds with VIM-2 inh | 1,300 compounds, 96% hits | purified VIM-2, nitrocefin hydrolysis, epi-absorbance;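 active means inhibition of the VIM-2 beta-lactamase enzyme above about 11% from the earlier first-round screen, limit read from the data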
Of the large screens only hits and unclear results are named; the others gave an inactive call (follow-up assays come after a bar, where shown). An excerpt weighted towards active compounds, which were near 1.9% of everything screened.

Cc1ccc(-c2nn3cnnc3c3ccccc23)cc1	VIM-2 inh 17 | IMP-1 inh-2 inactive | VIM-2 FRET inh inactive | TEM-1 inh inactive | VIM-2 confirm 2 27
CCc1ccc(C(=O)C[n+]2cccc3cc(OC)ccc32)cc1	none (no result: CTSL1 counter)
COc1ccc2c(c1)C(C1=C(O)CC(C)(C)CC1=O)C1=C(CC(C)(C)CC1=O)O2 (stereo not given)	none
Cc1c(OC(C)C(=O)O)ccc2c3c(c(=O)oc12)CCCC3 (stereo not given)	none
O=C(O)C/C(=C\c1cc(Cl)c2c(c1)OCO2)c1nc2ccccc2s1	VIM-2 inh 14.1 | IMP-1 inh-2 inactive | VIM-2 FRET inh 39.8 | TEM-1 inh inactive | VIM-2 confirm 2 23.1
COc1cccc(-c2noc(-c3cccnc3)n2)c1	none
COc1ccc2ccccc2c1C(O)c1nccn1C (stereo not given)	VIM-2 inh 12.6 | IMP-1 inh-2 inactive | VIM-2 FRET inh inactive | TEM-1 inh inactive | VIM-2 confirm 2 11.2
Cc1ccc(OCC(=O)N(C)C2CCCCC2)c([N+](=O)[O-])n1	none (no result: p-CIP stab down, CTSL1 counter, IMP-1 inh-1, VIM-2 inh, SUMO HTRF inh)
Cc1c(OCC(=O)NCc2cccnc2)ccc2c3c(c(=O)oc12)CCCC3	VIM-2 inh 16.8 | IMP-1 inh-2 inactive | VIM-2 FRET inh inactive | TEM-1 inh inactive | VIM-2 confirm 2 25.9
NC(N)=Nc1nc(-c2ccccc2)c2ccccc2n1	VIM-2 inh 13.5 | IMP-1 inh-2 inactive | VIM-2 FRET inh inactive | TEM-1 inh inactive | VIM-2 confirm 2 27.4
c1ccc(CNc2ccccn2)cc1	none
C#CCN1N=C(c2ccc(C)cc2)CSC1=O	none (no result: p-CIP stab down, IMP-1 inh-1, VIM-2 inh, SUMO HTRF inh)
CCCC(C(=O)NC1CCCC1)N(Cc1ccc(OC)cc1)C(=O)c1snc(C(N)=O)c1N (stereo not given)	none
C=CCn1c(C(c2ccccc2)c2ccccc2)n[nH]c1=S	none
Nc1nc(NCCCN2CCOCC2)nc(Nc2cccc(Cl)c2)c1[N+](=O)[O-]	VIM-2 inh 28.8 | IMP-1 inh-2 inactive | VIM-2 FRET inh inactive | TEM-1 inh inactive | VIM-2 confirm 2 49.5
Cn1ccnc1SCC(=O)Nc1cccc2ccccc12	none
COc1ccc(S(=O)(=O)n2cccc2)c(OC)c1	none
Cc1nnc2c3ccccc3c(-c3ccccc3)nn12	VIM-2 inh 24 (no result: p-CIP stab down, SUMO HTRF inh) | IMP-1 inh-2 inactive | VIM-2 FRET inh inactive | TEM-1 inh 1.9 | VIM-2 confirm 2 43
COC(=O)c1c(C(=O)c2ccc(Br)cc2)n(C)c2ccccc12	none (no result: p-CIP stab down, CTSL1 counter, IMP-1 inh-1, VIM-2 inh, SUMO HTRF inh)
C=C(C)Cn1c(-c2cccs2)n[nH]c1=S	VIM-2 inh 48.4 | IMP-1 inh-2 inactive | VIM-2 FRET inh 70.9 | TEM-1 inh inactive | VIM-2 confirm 2 52.9
O=C(c1ccccc1)c1ccc(N2CCNCC2)cc1	VIM-2 inh 18 (no result: CTSL1 counter, T cell modulator) | IMP-1 inh-2 inactive | VIM-2 FRET inh inactive | TEM-1 inh inactive | VIM-2 confirm 2 46
CCN(CC)CCSc1nnc2c3cc(F)ccc3n(Cc3ccccc3)c2n1	VIM-2 inh 22.8 | IMP-1 inh-2 inactive | VIM-2 FRET inh inactive | TEM-1 inh inactive | VIM-2 confirm 2 37.0
Cc1nc(NC(=O)CC(C)C)sc1-c1csc(Nc2ccc(Cl)cc2Cl)n1	none
CCn1cc(C(=O)N2CCN(c3ccc(OC)cc3)CC2)c(=O)c2cc(S(=O)(=O)N3CCOCC3)ccc21	none
COC(=O)c1ccc(CSc2ccc3nnc(-c4ccccn4)n3n2)o1	VIM-2 inh 21 | IMP-1 inh-2 inactive | VIM-2 FRET inh inactive | TEM-1 inh inactive | VIM-2 confirm 2 38
COc1ccc(CN=C2NN=C(c3ccc(Cl)cc3)CS2)cc1	none
Nc1ccc2c(c1)C(=O)c1ccccc1-2	none (no result: p-CIP stab down, IMP-1 inh-1, VIM-2 inh, SUMO HTRF inh)
CCOC(=O)c1cnc2c(CC)cccc2c1NCCN1CCOCC1	VIM-2 inh 14.1 | IMP-1 inh-2 inactive | VIM-2 FRET inh inactive | TEM-1 inh inactive | VIM-2 confirm 2 23.6
CN(C)CCN(Cc1ccco1)C(=O)c1cc2c(Cl)nc3ccccc3c2s1	VIM-2 inh 12.7 | IMP-1 inh-2 inactive | VIM-2 FRET inh inactive | TEM-1 inh inactive | VIM-2 confirm 2 36.4
O=C(CCS(=O)(=O)c1ccc(Cl)cc1)Nc1ccccc1Br	none
